Positions of bridges follow the written chain, without caps; N, C: chain ends. Non-standard residues stand in square brackets, D forms with d. Residues, ends and D or L forms follow the SMILES beside them. *: point of attachment. Threoninol(2S,3R) = C[C@@H](O)[C@H](CO)N*
What was measured:
Assay type in all cases: cell-based
[1] = target: Somatostatin receptor type 3 (Homo sapiens) (UniProt P32745); assay: Binding assay at human somatostatin receptor 3 (hsst3) expressed in CCL-39 cells using LTT-CST-14-(Tyr10) as radioligand.
How it was run: (§1)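 Chinese hamster lung fibroblast CCL39 cells stably expressing each hsst receptor; crude membrane homogenates in 10 mM HEPES pH 7.5, 0.5% BSA, 5 mM MgCl2, 5 mg/mL bacitracin. Competition against 25-50 pM [125I][Tyr10]CST14; 1 µM SRIF14 defines nonspecific binding. Vacuum filtration, bound radioactivity counted. Triplicate curves fitted by nonlinear regression; pKD reported.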

[2] = target: Somatostatin receptor type 2 (Homo sapiens) (UniProt P30874); assay: Binding assay at human somatostatin receptor 2 (hsst2) expressed in CCL-39 cells using LTT-CST-14-(Tyr10) as radioligand.
How it was run: (§2)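 Chinese hamster lung fibroblast CCL39 cells stably expressing each hsst receptor; crude membrane homogenates in 10 mM HEPES pH 7.5, 0.5% BSA, 5 mM MgCl2, 5 mg/mL bacitracin. Vacuum filtration, bound radioactivity counted. Triplicate curves fitted by nonlinear regression; pKD reported.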

[3] = target: Somatostatin receptor type 4 (Homo sapiens) (UniProt P31391); assay: Binding assay at human somatostatin receptor 4 (hsst4) expressed in CCL-39 cells using LTT-CST-14-(Tyr10) as radioligand.; how it was run: as §2
[4] = target: Somatostatin receptor type 5 (Homo sapiens) (UniProt P35346); assay: Binding assay at human somatostatin receptor 5 (hsst5) expressed in CCL-39 cells using LTT-CST-14-(Tyr10) as radioligand.; how it was run: as §2
[5] = target: Somatostatin receptor type 1 (Homo sapiens) (UniProt P30872); assay: Binding assay at human somatostatin receptor 1 (hsst1) expressed in CCL-39 cells using LTT-CST-14-(Tyr10) as radioligand.; how it was run: as §1
Sequence of Somatostatin receptor type 1 (Homo sapiens) (P30872 whole entry): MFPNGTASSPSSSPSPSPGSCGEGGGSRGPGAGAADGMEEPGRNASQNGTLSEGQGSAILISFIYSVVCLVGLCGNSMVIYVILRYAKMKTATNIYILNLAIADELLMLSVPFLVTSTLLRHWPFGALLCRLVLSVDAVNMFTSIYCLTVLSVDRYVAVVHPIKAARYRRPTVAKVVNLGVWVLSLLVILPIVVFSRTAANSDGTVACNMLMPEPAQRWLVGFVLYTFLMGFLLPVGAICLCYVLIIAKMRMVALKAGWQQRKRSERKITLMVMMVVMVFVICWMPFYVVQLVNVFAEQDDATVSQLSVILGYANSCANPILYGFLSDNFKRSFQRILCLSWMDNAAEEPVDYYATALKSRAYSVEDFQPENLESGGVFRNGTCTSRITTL

Sequence of Somatostatin receptor type 5 (Homo sapiens) (P35346 whole entry): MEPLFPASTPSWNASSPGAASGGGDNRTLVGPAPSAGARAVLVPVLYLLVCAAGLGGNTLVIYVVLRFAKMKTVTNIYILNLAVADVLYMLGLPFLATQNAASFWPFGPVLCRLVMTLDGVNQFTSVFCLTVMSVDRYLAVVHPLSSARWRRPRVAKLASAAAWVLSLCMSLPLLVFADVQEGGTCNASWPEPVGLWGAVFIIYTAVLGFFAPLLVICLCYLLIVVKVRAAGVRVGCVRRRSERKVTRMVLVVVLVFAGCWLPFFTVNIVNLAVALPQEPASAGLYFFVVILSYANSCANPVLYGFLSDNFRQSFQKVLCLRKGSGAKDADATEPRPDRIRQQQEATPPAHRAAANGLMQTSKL
Sequence of Somatostatin receptor type 2 (Homo sapiens) (P30874 whole entry): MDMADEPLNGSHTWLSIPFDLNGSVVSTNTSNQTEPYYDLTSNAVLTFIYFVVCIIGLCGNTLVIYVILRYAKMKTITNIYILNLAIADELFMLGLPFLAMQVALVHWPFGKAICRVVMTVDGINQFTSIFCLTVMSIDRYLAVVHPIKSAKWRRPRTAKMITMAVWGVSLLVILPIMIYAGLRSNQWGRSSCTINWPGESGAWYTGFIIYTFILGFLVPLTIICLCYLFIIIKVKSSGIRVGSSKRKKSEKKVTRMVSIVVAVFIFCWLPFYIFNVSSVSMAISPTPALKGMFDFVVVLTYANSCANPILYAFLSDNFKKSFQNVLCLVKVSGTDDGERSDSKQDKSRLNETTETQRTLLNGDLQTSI
Sequence of Somatostatin receptor type 3 (Homo sapiens) (P32745 whole entry): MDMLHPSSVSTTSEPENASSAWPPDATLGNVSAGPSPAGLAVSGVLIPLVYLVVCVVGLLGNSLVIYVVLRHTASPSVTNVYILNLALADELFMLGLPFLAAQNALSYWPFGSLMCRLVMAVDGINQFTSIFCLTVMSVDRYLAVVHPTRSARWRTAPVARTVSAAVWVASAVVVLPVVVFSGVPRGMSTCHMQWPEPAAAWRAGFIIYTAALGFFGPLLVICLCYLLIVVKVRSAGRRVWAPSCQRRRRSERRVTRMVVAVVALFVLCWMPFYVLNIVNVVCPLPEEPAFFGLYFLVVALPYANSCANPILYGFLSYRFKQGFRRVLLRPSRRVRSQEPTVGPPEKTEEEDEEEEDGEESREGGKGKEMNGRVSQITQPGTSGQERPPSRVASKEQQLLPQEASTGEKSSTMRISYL
Sequence of Somatostatin receptor type 4 (Homo sapiens) (P31391 whole entry): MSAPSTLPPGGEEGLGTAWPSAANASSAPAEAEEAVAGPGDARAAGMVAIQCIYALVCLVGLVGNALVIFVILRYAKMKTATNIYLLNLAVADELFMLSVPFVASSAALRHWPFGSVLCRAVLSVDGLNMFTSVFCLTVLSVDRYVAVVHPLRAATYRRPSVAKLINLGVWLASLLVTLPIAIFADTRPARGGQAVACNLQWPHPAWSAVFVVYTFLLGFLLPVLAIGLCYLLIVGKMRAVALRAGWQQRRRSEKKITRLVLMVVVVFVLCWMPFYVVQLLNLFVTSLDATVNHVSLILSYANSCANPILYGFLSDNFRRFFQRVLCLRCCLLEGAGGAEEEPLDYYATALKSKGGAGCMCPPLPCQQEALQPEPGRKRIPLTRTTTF

Row | pKD [1] | pKD [2] | pKD [3] | pKD [4] | pKD [5] | SMILES
1 | < 5 | < 4 | < 5 | < 4 | < 4 | CC(=O)N[C@H](C(=O)N[C@@H](CCCCN)C(=O)N[C@@H](Cc1c[nH]c2ccccc12)C(=O)N[C@@H](Cc1ccccc1)C(N)=O)[C@@H](C)O (Ac-TKWF-NH2)
2 | < 5 | < 5 | 7.08 | < 5 | 4.88 | CC(=O)N[C@H](CC(=O)NC[C@H](CCCCN)C(=O)N[C@H](CC(=O)N[C@H](CC(N)=O)Cc1ccccc1)Cc1c[nH]c2ccccc12)[C@@H](C)O
3 | < 5 | < 4 | < 4 | < 4 | < 4 | CC(=O)N[C@H](CC(=O)N[C@@H](CCCCN)CC(=O)N[C@H](CC(=O)N[C@H](CC(N)=O)Cc1ccccc1)Cc1c[nH]c2ccccc12)[C@@H](C)O

Row | SMILES | pKD [1] | pKD [2] | pKD [3] | pKD [4] | pKD [5]
4 | C[C@@H](O)[C@H](CO)NC(=O)[C@@H]1CSSC[C@H](NC(=O)[C@H](N)Cc2ccccc2)C(=O)N[C@@H](Cc2ccccc2)C(=O)N[C@H](Cc2c[nH]c3ccccc23)C(=O)N[C@@H](CCCCN)C(=O)N[C@@H]([C@@H](C)O)C(=O)N1 (H-[dF]CF[dW]KTC-{Threoninol(2S,3R)}; disulfide 2-7) | 8.6 | – | – | – | –

Reference: ChEMBL document CHEMBL1134538, “Peptide folding induces high and selective affinity of a linear and small beta-peptide to the human somatostatin receptor 4” (J Med Chem, 2001)
